PPC-1+TRAIL kill – compounds killing PPC-1 cancer cells with TRAIL present, primary screen, TRAIL potentiator project, ATPLite luminescence, uHTS. PPC-1 cells + TRAIL, ATPLite viability luminescence. cell killing (% activity), % at 4 µM or 5 µM. 0.41% of 220,000 active. AID 1443, 2008;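 active means cell killing above 50% in the first pass at 4 µM, then a duplicate retest at 5 µM averaging 50% or more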
FLuc act counter – FLuc activators, initial screening, artefact control for FLuc-dependent activation tests, biochemical, ATPlite luminescence; Luciferin 4-monooxygenase (Photinus pyralis), P08659; ATPlite luciferase biochemical, 10 min; 0 = ATP-free wells, 1 = DMSO control; activation factor at 10 µM; 200,000 tested, under 10 active; AID 1027, 2008;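 active means luciferase activation factor, scaled between plate controls, of at least 2 with compound at 10 µM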
Target sequence (P08659 whole entry, looked up): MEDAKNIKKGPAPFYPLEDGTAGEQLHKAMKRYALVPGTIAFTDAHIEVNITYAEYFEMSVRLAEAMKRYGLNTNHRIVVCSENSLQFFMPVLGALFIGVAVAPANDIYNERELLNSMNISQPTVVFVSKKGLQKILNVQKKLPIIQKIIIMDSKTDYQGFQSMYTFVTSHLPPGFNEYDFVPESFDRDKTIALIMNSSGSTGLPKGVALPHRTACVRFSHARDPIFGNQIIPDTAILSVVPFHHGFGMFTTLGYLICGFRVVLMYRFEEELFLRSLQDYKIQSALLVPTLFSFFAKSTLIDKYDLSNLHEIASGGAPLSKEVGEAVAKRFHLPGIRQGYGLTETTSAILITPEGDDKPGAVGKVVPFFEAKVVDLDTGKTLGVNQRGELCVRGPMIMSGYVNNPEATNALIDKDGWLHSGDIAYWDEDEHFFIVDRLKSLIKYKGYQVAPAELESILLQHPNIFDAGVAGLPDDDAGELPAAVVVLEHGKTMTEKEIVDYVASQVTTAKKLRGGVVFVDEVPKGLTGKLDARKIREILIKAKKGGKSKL
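Assay system: Luciferase/luciferin detection reagent, cell-free biochemical luciferase assay / Read-out: luciferase activation / Benchmarks: No-ATP low control, compound-free enzyme-plus-ATP high control / Medium: PBS buffer for ATP / Detection: luminescence measurement of luciferase light output / Schedule: 10 min at ambient temperature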
FLuc inh counter – firefly luciferase enzyme inhibitors, primary screen, artefact control for luciferase-based inhibitor screens, biochemical, luminescence, ATPLite | 10 min | 1.5% of 200,000 active | inhibition, % at 10 µM | Luciferin 4-monooxygenase (Photinus pyralis), P08659 | AID 1006, 2008;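 active means inhibition above about 50% when tested at 10 µM, limit read from the data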
MIN6 prolif – inducers of MIN6 beta-cell proliferation, primary screen, ATP luminescence, uHTS; MIN6 cells proliferation, ATPlite luminescence, 48 h; cells starved in 0.2% serum; 100% = growth in 10% serum; 0.29% of 330,000 active; proliferation, % at 10 µM;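 active means compounds whose signal lies at least 3.5 SD above the mean of all wells on their plate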
iPSC survival up – enhancers of single-cell hiPSC survival, primary screen, ATPlite luminescence | 0.044% of 360,000 active | AID 602274, 2012 | 100% = ROCK inhibitor wells, 0% = DMSO | survival enhancement, % at 20 µM; in the data active means survival enhancement above about 18%;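 further: cells exposed to compounds for 16 hours before the ATP read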
TRAIL sens C8 – viability loss with TRAIL in NB7+C8 cells, primary screen, TRAIL sensitizer project, cell-based, ATPlite luminescence; inhibition (viability loss, TRAIL sensitization), % at 10 µM; 1% of 360,000 active; AID 624354, 2012;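 active means compounds causing at least 50% loss of cell viability in the single-dose screen, relative to plate controls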
Numbers stand for hits. In the library only some 1.8% were active in any assay of this set; here they are far more common.

How did CC1=CC(C)C(=O)N(CCN2CCOCC2)C(C)=C1 (centres undefined) do in these assays?
iPSC survival up: inactive; TRAIL sens C8: inactive

How did CNC(=O)c1cc(Oc2ccc(NC(=O)Nc3ccc(Cl)c(C(F)(F)F)c3)cc2)ccn1 do in these assays?
MIN6 prolif: inactive; iPSC survival up: inactive; TRAIL sens C8: 71

How did COc1ccc(C(=O)Nc2ccc3ncccc3c2)cc1 do in these assays?
MIN6 prolif: inactive; iPSC survival up: inactive; TRAIL sens C8: 83

What do the screens show for `Cc1ccc(/C=N/Nc2nc(C(C)(C)C)cs2)o1`?
PPC-1+TRAIL kill: inactive; FLuc act counter: inactive; FLuc inh counter: inactive; MIN6 prolif: inactive; iPSC survival up: inactive; TRAIL sens C8: inactive

How did CC(=O)N(Cc1ccc(F)cc1)C1=C(NCc2ccccc2)C(=O)c2ccccc2C1=O do in these assays?
PPC-1+TRAIL kill: inactive; FLuc act counter: inactive; FLuc inh counter: inactive; iPSC survival up: inactive; TRAIL sens C8: 96.5

How did N#Cc1c(C#N)c(SSc2c(C#N)c(C#N)c(N)n2-c2ccccc2)n(-c2ccccc2)c1N do in these assays?
iPSC survival up: inactive; TRAIL sens C8: 79

How did c1cnc2c(OCc3nc4ccccc4[nH]3)cccc2c1 do in these assays?
PPC-1+TRAIL kill: inactive; FLuc act counter: inactive; FLuc inh counter: inactive; MIN6 prolif: inactive; iPSC survival up: inactive; TRAIL sens C8: inactive

Results for CCN(CC)S(=O)(=O)c1ccc(C(=O)Nc2ccc(OCC(=O)N3CCOCC3)cc2)cc1 ?
PPC-1+TRAIL kill: inactive; FLuc act counter: inactive; FLuc inh counter: inactive; MIN6 prolif: inactive; iPSC survival up: inactive; TRAIL sens C8: inactive

What do the screens show for `COc1ccc2nc(NC(=O)c3cc(C)oc3C)sc2c1`?
PPC-1+TRAIL kill: inactive; FLuc act counter: inactive; FLuc inh counter: inactive; MIN6 prolif: inactive; iPSC survival up: inactive; TRAIL sens C8: inactive

Results for Cc1ccc(OCC(=O)Nc2ccc(S(=O)(=O)Nc3ccccn3)cc2)cc1C ?
PPC-1+TRAIL kill: inactive; FLuc act counter: inactive; FLuc inh counter: inactive; MIN6 prolif: inactive; iPSC survival up: inactive; TRAIL sens C8: inactive

What do the screens show for `Cc1ccc(Cn2ncc(Cl)c(Cl)c2=O)cc1`?
PPC-1+TRAIL kill: inactive; FLuc act counter: inactive; FLuc inh counter: inactive; MIN6 prolif: inactive; iPSC survival up: inactive; TRAIL sens C8: 91

Results for O=C1c2cccc3c([N+](=O)[O-])ccc(c23)C(=O)N1c1ccc(Cl)cn1 ?
PPC-1+TRAIL kill: inactive; FLuc act counter: inactive; FLuc inh counter: inactive; MIN6 prolif: inactive; iPSC survival up: inactive; TRAIL sens C8: inactive

Results for Cc1ccc(NC(=O)C2CCCN(C(=O)NCc3ccccc3)C2)c(C)c1 (centres undefined) ?
MIN6 prolif: inactive; iPSC survival up: inactive; TRAIL sens C8: inactive

What do the screens show for `COc1ccccc1N1CCN(C(=O)CCCNC(=O)Cn2cnc3sc(C)c(C)c3c2=O)CC1`?
MIN6 prolif: inactive; iPSC survival up: inactive; TRAIL sens C8: inactive

Results for O=C(O)/C=C/c1cccc(NC(=O)c2ccccc2)c1 ?
PPC-1+TRAIL kill: inactive; MIN6 prolif: inactive; iPSC survival up: inactive; TRAIL sens C8: inactive

What do the screens show for `CCOc1ccc(CCN2C(=O)C(=O)N([C@@H](Cc3ccc(O)cc3)CN3CCC[C@@H]3CN3C(=O)C(=O)NC[C@@H]3Cc3ccccc3)C[C@@H]2Cc2ccccc2)cc1`?
iPSC survival up: inactive; TRAIL sens C8: inactive

What do the screens show for `COc1ccc(-c2cc(C(=O)N/N=C/c3cccnc3)c3ccccc3n2)cc1`?
MIN6 prolif: inactive; iPSC survival up: inactive; TRAIL sens C8: 54

What do the screens show for `CCN(CC)c1ccc(C=C2C(=O)OC3(CCCCC3)OC2=O)cc1`?
PPC-1+TRAIL kill: inactive; FLuc act counter: inactive; FLuc inh counter: inactive; MIN6 prolif: inactive; iPSC survival up: inactive; TRAIL sens C8: inactive

What do the screens show for `COc1ccc2nc(N=Nc3ccc(O)c4ccccc34)sc2c1`?
PPC-1+TRAIL kill: inactive; FLuc act counter: inactive; FLuc inh counter: inactive; MIN6 prolif: inactive; iPSC survival up: inactive; TRAIL sens C8: 55

What do the screens show for `Cc1cccc(/C=C/c2nc3ccccc3c(=O)[nH]2)c1`?
PPC-1+TRAIL kill: inactive; FLuc act counter: inactive; FLuc inh counter: 67.8; MIN6 prolif: inactive; iPSC survival up: inactive; TRAIL sens C8: 55.0
